Series [1] can be described thus: Bioavailability in rat at 0.32 mg/kg after po administration (n=3). Format: ADME, organism-based. Conditions: in vivo.
Series [2] can be described thus: Half life in dog after iv administration (n=2-3). Format: ADME, organism-based, Canis lupus familiaris. To be noted: in vivo.
Series [3] can be described thus: Half life in rat after iv administration (n=2-3). Format: ADME, organism-based. Conditions: in vivo.
Series [4] has as its target T1, Prostaglandin E2 receptor EP3 subtype (Homo sapiens, UniProt P43115).
T1 sequence (P43115 whole entry): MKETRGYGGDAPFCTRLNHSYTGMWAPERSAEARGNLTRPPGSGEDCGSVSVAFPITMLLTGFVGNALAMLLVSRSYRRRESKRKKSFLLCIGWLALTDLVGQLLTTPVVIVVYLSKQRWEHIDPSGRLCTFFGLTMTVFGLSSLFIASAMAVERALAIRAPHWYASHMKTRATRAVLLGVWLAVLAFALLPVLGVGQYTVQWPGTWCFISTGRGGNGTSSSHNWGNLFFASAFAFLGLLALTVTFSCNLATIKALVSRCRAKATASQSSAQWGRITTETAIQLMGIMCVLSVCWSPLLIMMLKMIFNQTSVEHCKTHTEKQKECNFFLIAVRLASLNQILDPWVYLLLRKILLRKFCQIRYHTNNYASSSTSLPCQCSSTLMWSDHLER
Description: Inhibition of [3H]PGE-2 binding to human prostanoid EP3 receptor.

Series [5] can be described thus: Clearance in rat after iv administration (n=2-3). Format: ADME, organism-based. To be noted: in vivo.
Series [6] can be described thus: Bioavailability in dog at 0.32 mg/kg after po administration (n=3). Format: ADME, organism-based, Canis lupus familiaris. Conditions: in vivo. The procedure, abridged:
(§1)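 Single oral doses, n = 3 animals per dose. Peak plasma level reported in ng/mL, with oral bioavailability given as F (%). Values are mean ± SE.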

The target of series [7] is Prostaglandin E2 receptor EP4 subtype (Homo sapiens, UniProt P35408). Description: Inhibition of [3H]PGE-2 binding to human prostanoid EP4 receptor.
Prostaglandin E2 receptor EP4 subtype (Homo sapiens, UniProt P35408), sequence (P35408 whole entry): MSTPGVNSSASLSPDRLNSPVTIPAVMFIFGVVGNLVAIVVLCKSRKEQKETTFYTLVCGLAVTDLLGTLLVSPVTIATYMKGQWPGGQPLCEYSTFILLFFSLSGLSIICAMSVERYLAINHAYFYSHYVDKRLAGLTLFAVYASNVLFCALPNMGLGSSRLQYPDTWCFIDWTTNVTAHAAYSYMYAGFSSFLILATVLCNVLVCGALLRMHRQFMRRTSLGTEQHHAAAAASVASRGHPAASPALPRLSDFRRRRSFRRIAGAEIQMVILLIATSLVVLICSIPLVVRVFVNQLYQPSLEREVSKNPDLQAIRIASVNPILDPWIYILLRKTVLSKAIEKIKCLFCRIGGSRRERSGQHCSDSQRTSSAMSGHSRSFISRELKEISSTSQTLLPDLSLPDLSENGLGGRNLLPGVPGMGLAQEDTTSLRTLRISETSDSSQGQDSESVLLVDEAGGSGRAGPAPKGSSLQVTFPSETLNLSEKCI
Series [8] is described as follows: Maximal plasma concentration in dogs after 0.32 mg/kg oral dose, n=3. To be noted: dog. The arrangement: dose 0.32 mg/kg, route oral. Format: ADME, organism-based, Canis lupus familiaris. The procedure, abridged:
as §1

A short description of series [9]: Clearance in dog after iv administration (n=2-3). Format: ADME, organism-based, Canis lupus familiaris. To be noted: in vivo.
Series [10] addresses Prostacyclin receptor (Homo sapiens, UniProt P43119). Kind of series: Inhibition of [3H]iloprost binding to human prostanoid IP receptor.
The target of series [11] is Prostaglandin F2-alpha receptor (Homo sapiens, UniProt P43088). Description: Inhibition of [3H]PGF-2 binding to human prostanoid FP receptor.
Prostaglandin F2-alpha receptor, sequence (P43088 whole entry): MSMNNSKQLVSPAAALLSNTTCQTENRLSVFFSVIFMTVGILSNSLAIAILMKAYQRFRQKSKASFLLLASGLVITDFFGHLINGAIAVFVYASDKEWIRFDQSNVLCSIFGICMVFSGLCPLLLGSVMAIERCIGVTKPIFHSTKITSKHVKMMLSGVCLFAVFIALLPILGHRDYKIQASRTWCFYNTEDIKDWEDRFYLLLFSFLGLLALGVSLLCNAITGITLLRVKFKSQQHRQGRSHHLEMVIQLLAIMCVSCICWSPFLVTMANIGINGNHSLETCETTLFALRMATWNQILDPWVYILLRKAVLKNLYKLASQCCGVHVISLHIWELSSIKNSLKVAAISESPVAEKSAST
The target of series [12] is T2, Prostaglandin D2 receptor (Homo sapiens, UniProt Q13258).
T2 sequence (Q13258 whole entry): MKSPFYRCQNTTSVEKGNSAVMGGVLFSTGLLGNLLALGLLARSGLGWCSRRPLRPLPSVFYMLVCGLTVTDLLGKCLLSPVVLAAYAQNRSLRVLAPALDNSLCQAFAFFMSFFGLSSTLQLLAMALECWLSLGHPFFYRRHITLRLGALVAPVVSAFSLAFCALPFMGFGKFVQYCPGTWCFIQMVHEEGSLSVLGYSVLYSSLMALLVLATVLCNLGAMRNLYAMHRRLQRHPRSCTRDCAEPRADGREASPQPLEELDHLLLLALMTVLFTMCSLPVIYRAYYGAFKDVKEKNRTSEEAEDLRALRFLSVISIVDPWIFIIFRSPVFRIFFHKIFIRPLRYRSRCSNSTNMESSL
Kind of series: Inhibition of [3H]PGD-2 binding to human prostanoid DP receptor.

Series [13] in a line: Maximal plasma concentration in rats after 10 mg/kg oral dose n=3. The arrangement: dose 10 mg/kg, route oral. Format: ADME, organism-based. Conditions: rat.
The nature of series [14]: Bioavailability in rat (dose 10 mg/kg p.o.). Format: ADME, organism-based. To be noted: in vivo, po.
Series [15] has as its target T3, Prostaglandin E2 receptor EP1 subtype (Homo sapiens, UniProt P34995).
T3 sequence (P34995 whole entry): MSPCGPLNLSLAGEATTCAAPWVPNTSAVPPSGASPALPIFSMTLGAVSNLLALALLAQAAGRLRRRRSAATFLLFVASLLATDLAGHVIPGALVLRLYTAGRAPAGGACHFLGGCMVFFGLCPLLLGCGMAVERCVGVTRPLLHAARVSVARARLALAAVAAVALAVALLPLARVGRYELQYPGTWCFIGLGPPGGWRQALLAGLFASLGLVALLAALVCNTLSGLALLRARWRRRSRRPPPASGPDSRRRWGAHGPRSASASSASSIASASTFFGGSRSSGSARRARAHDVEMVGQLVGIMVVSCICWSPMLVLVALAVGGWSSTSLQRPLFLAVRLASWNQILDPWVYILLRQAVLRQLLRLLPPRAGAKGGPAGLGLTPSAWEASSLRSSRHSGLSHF
Kind of series: Inhibition of [3H]-PGE-2 binding to human prostanoid EP1 receptor.

Series [16] has as its target T4, Thromboxane A2 receptor (Homo sapiens, UniProt P21731).
T4 sequence (P21731 whole entry): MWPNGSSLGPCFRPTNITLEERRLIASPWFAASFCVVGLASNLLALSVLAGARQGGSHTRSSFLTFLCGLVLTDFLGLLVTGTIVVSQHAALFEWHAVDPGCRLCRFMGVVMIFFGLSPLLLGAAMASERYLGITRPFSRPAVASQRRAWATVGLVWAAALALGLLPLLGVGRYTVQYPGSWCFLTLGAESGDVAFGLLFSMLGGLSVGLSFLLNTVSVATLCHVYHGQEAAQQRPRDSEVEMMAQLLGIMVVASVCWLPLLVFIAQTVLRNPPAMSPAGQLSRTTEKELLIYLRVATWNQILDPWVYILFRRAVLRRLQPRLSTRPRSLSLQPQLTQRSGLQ
Description: Inhibition of [3H]SQ-29,548 binding to human prostanoid TP receptor.

Series [17] can be described thus: Bioavailability in dog at 3.2 mg/kg after po administration (n=3). Format: ADME, organism-based, Canis lupus familiaris. Conditions: in vivo. The procedure, abridged: as §1
Series [18] is described as follows: Maximal plasma concentration in dogs after 3.2 mg/kg oral dose, n=3. The arrangement: dose 3.2 mg/kg, route oral. Format: ADME, organism-based, Canis lupus familiaris. Conditions: dog. Summed up: as §1
The target in series [19] is Prostaglandin E2 receptor EP2 subtype (Homo sapiens, UniProt P43116). Kind of series: Inhibition of [3H]PGE-2 binding to human prostanoid EP2 receptor.
Prostaglandin E2 receptor EP2 subtype, sequence (P43116 whole entry): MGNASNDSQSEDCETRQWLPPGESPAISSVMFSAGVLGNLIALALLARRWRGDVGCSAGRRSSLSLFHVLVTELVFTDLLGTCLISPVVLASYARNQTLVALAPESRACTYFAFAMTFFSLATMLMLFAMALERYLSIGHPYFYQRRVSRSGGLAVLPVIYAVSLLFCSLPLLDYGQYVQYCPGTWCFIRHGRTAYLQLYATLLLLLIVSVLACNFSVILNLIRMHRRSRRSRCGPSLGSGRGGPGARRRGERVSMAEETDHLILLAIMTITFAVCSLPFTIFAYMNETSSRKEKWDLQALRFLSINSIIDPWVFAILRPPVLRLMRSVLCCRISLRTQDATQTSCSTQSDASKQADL
The target of series [20] is Prostaglandin E2 receptor EP4 subtype (Rattus norvegicus, UniProt P43114). Description: Inhibition of rat prostanoid EP4 receptor.
Prostaglandin E2 receptor EP4 subtype (Rattus norvegicus, UniProt P43114), sequence (P43114 whole entry): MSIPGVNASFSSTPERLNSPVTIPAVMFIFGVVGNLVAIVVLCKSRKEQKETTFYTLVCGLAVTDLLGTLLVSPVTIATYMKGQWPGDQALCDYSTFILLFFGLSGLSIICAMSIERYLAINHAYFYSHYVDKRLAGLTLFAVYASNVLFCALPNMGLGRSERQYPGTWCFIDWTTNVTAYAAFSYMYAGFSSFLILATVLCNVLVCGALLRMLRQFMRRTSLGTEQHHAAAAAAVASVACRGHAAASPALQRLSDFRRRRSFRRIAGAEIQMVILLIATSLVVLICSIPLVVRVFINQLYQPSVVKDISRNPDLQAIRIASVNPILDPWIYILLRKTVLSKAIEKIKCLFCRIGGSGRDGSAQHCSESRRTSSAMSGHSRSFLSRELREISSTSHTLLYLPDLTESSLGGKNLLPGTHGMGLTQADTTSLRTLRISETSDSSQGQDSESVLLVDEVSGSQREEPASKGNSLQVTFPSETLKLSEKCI
The nature of series [21]: Bioavailability in dog at 0.10 mg/kg after po administration (n=3). To be noted: in vivo, 0.1 mg/kg. Format: ADME, organism-based, Canis lupus familiaris. Summed up:
as §1

Series [22] can be described thus: Maximal plasma concentration in dogs after 0.1 mg/kg oral dose, n=3. Format: ADME, organism-based, Canis lupus familiaris. More on the design: dose 0.1 mg/kg, route oral. To be noted: dog. The procedure, abridged:
as §1

10 compounds from ChEMBL document CHEMBL1143620, “Discovery of diphenyloxazole and Ndelta-Z-ornithine derivatives as highly potent and selective human prostaglandin EP(4) receptor antagonists” (J Med Chem, 2005) can be followed below.

Molecules are shown by their SMILES.

Prostacyclin receptor, sequence (P43119 whole entry): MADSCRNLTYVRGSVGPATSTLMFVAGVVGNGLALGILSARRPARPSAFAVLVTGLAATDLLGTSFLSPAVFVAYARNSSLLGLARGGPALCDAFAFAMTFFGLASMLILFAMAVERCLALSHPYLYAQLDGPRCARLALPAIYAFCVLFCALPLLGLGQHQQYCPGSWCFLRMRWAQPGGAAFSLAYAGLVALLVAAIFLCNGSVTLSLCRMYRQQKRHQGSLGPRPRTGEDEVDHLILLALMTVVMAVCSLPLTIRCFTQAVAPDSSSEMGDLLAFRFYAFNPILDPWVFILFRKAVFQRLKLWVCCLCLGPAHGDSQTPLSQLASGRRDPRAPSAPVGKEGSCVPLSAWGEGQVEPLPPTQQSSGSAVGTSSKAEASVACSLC

As for `O=C([O-])COc1cccc(C[C@@H]2CCCC=C2c2nc(-c3ccccc3)c(-c3ccccc3)o2)c1.[Na+]`, the figures for the bioavailability in series [1] and in series [6] were 50% and 72%, respectively. Moreover, the half-life is 3 h in series [2] and 6.6 h in series [3]. For the same compound, the Ki is more than 1 µM in [4] and 1.02 µM in series [7]. Moreover, the Cl in [5] amounted to 17.7 mL/min/kg. The concentration in series [8] peaked (Cmax) at 592 ng/mL. Moreover, in series [9], the clearance is 1.59 mL/min/kg.

As for `O=C(O)Cc1cccc(C[C@@H]2CCCC=C2c2nc(-c3ccccc3)c(-c3ccccc3)o2)c1`, the inhibition constant Ki in [10] amounted to 0.17 µM; in series [7], 0.05 µM.

For `O=C(O)CCCCCNC(=O)[C@H](CCCCNC(=O)OCc1ccccc1)NC(=O)c1cc2ccccc2o1`, the inhibition constant (Ki) in [7] is 0.0084 µM.

For `O=C(NS(=O)(=O)Cc1ccccc1)c1cccc(C[C@@H]2CCCC=C2c2nc(-c3ccccc3)c(-c3ccccc3)o2)c1`, the inhibitory constant (Ki) in series [11], in series [10], in series [4], in series [12], in [15] and in series [16] was more than 3 µM throughout. Also, the figures for the Ki in series [7], in [19] and in series [20] were 0.0003 µM, more than 3 µM and 0.00074 µM, respectively. The figures for the half-life in series [2] and in series [3] were 5.5 h and 4.4 h, respectively. Besides, the figures for the Cmax in series [13] and in series [18] were 2100 ng/mL and 8200 ng/mL, respectively. Also, the results for the bioavailability in [14] and in series [17] were 51% and 97%, respectively. For the same compound, the clearance in series [5] was 10.2 mL/min/kg; in series [9] it was 0.52 mL/min/kg.

As for `O=C(NCCC[C@H](NC(=O)c1cc2ccccc2[nH]1)C(=O)N[C@@H](Cc1ccccc1)C(=O)O)OCc1ccccc1`, the Ki in series [11], in series [10], in [4], in series [12], in [15] and in [16] was more than 1 µM each time. Besides, the inhibition constant (Ki) in series [7] was 0.043 µM; in series [19], more than 1 µM.

In the case of `CN(Cc1ccccc1)C(=O)[C@H](Cc1ccccc1)NC(=O)[C@H](CCCNC(=O)OCc1ccccc1)NC(=O)c1cc2ccccc2[nH]1`, the inhibition constant (Ki) in series [7] was 0.08 µM.

On to `O=C(O)c1cccc(C[C@@H]2CCCC=C2c2nc(-c3ccccc3)c(-c3ccccc3)o2)c1`, for which the Ki in series [11] is more than 3 µM; in [10] it was 0.61 µM; in series [4] it was more than 3 µM; in series [12] it was more than 3 µM; in [15], 2.5 µM; in series [16] it was more than 3 µM. Moreover, the Ki is 0.0055 µM in [7] and more than 3 µM in series [19]. Further, the half-life in series [2] was 5.5 h; in [3] it was 4 h. Also, the Cmax turned out to be 9100 ng/mL in [13] and 57.3 ng/mL in series [22]. Moreover, the results for the bioavailability in [14] and in [21] were 99% and 25%, respectively. Moreover, the clearance in series [5] was 11.2 mL/min/kg; in series [9], 0.52 mL/min/kg.

As for `O=C(O)CCCCCNC(=O)[C@H](CCCNC(=O)OCc1ccccc1)NC(=O)c1cc2ccccc2o1`, the inhibition constant Ki in series [11], in [10], in series [4], in series [12], in series [15] and in series [16] was more than 10 µM in each case. For the same compound, the Ki is 0.00091 µM in [7], more than 10 µM in series [19] and 0.0051 µM in series [20].

`O=C(O)CCCCCNC(=O)[C@@H](CCCCNC(=O)OCc1ccccc1)NC(=O)c1cc2ccccc2o1` registered a Ki in series [7] of 0.24 µM.

For the compound `O=C(NOCc1ccccc1)c1cccc(C[C@@H]2CCCC=C2c2nc(-c3ccccc3)c(-c3ccccc3)o2)c1`, the Ki is more than 1 µM in series [11]; more than 3 µM in series [10]; more than 3 µM in series [4]; more than 1 µM in series [12]; more than 3 µM in series [15]; more than 1 µM in series [16]. For the same compound, the inhibitory constant (Ki) in series [7] is 0.00068 µM; in series [19] it was more than 3 µM.

The bioavailability is dose-corrected exposure relative to a reference, in per cent. Higher therefore signals much systemic uptake. As a reminder, the half-life is the time needed for the level to fall by half in the phase considered. Higher therefore signals slow decline. The Ki is a measure of affinity in units of concentration, obtained from inhibition or displacement. In general, Cmax refers to the highest concentration seen after dosing. The clearance is a measure of how efficiently the substance is removed, as volume per time. Low readings indicate a low capacity for elimination, high ones a high capacity for elimination.
